# From ChEMBL document CHEMBL1933008, “Novel 2-(2-(4-aryloxybenzylidene) hydrazinyl)benzothiazole derivatives as anti-tubercular agents” (2012)
# Test system: Mycobacterium tuberculosis
# Test: Antitubercular activity against Mycobacterium tuberculosis
# Format: functional
# Conditions: not given
# Procedure, shortened: (§1)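 M. tuberculosis H37Rv suspension seeded at 10^5 cells per well in Middlebrook 7H9 broth. Compounds serially diluted directly on the plate; control got equivalent DMSO. Incubated 37 °C for 7 days, then 0.02% fresh resazurin added and incubated a further 48 h. MIC read visually as the lowest concentration giving complete inhibition (no blue-to-pink change).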
row,SMILES,MIC [µg/mL]
1,Oc1cc(Cl)ccc1Oc1ccc(Cl)cc1Cl [TRICLOSAN],5

# Test system: Mycobacterium tuberculosis
# Test: Antitubercular activity against Mycobacterium tuberculosis H37Rv after 7 days by Resazurin microtiter assay
# Format: functional
# Conditions: 168 h
# Procedure, shortened: as §1
row,SMILES,MIC [µg/mL]
1,NNC(=O)c1ccncc1 [ISONIAZID],0.4
2,COc1ccc2nc(N/N=C\c3ccc(Oc4ccc(Cl)cc4)cc3)sc2c1,8
3,Cc1cc(Oc2ccc(/C=N\Nc3nc4ccccc4s3)cc2)ccc1Cl,6.63
4,Cc1ccc2nc(N/N=C\c3ccc(Oc4ccccc4Cl)cc3)sc2c1,4.75
5,O=[N+]([O-])c1ccc2nc(N/N=C\c3ccc(Oc4ccc(Cl)cc4Cl)cc3)sc2c1,23.5
6,Clc1ccc(Oc2ccc(/C=N\Nc3nc4ccc(Cl)cc4s3)cc2)cc1,2.25
7,NNc1nc2ccccc2s1,288
8,Cc1ccc2nc(NN)sc2c1,222
9,COc1ccc2nc(N/N=C\c3ccc(Oc4ccc(Cl)cc4Cl)cc3)sc2c1,27.5
10,Cc1ccc2nc(N/N=C\c3ccc(Oc4ccccc4)cc3)sc2c1,9.13
11,Cc1ccc2nc(N/N=C\c3ccc(Oc4ccc(Cl)c(C)c4)cc3)sc2c1,15
12,Cc1cc(Oc2ccc(/C=N\Nc3nc4ccc(Cl)cc4s3)cc2)ccc1Cl,4.5
13,Clc1ccc(Oc2ccc(/C=N/Nc3nc4ccc(Cl)cc4s3)cc2)c(Cl)c1,1.5
14,O=[N+]([O-])c1ccc2nc(N/N=C\c3ccc(Oc4ccc(Cl)cc4)cc3)sc2c1,26.5
15,Clc1ccc(Oc2ccc(/C=N\Nc3nc4ccccc4s3)cc2)c(Cl)c1,2.63
16,Cc1ccc2nc(N/N=C\c3ccc(Oc4ccc(Cl)cc4Cl)cc3)sc2c1,12.6

row,SMILES,MIC [µg/mL]
1,O=[N+]([O-])c1ccc2nc(N/N=C\c3ccc(Oc4ccccc4)cc3)sc2c1,29
2,Clc1ccc2nc(N/N=C\c3ccc(Oc4ccccc4Cl)cc3)sc2c1,2
3,Clc1ccccc1Oc1ccc(/C=N\Nc2nc3ccccc3s2)cc1,6
4,COc1ccc2nc(N/N=C\c3ccc(Oc4ccccc4Cl)cc3)sc2c1,19.5
5,NNc1nc2ccc(Cl)cc2s1,233
6,Clc1ccc2nc(N/N=C\c3ccc(Oc4ccccc4)cc3)sc2c1,5.5
7,C(=N/Nc1nc2ccccc2s1)/c1ccc(Oc2ccccc2)cc1,12.7
8,Cc1ccc2nc(N/N=C\c3ccc(Oc4ccc(Cl)cc4)cc3)sc2c1,15
9,O=Cc1ccc(Oc2ccccc2Cl)cc1,123
10,O=Cc1ccc(Oc2ccccc2)cc1,133
11,O=Cc1ccc(Oc2ccc(Cl)cc2)cc1,117
12,Clc1ccc(Oc2ccc(/C=N\Nc3nc4ccccc4s3)cc2)cc1,2.94
13,COc1ccc2nc(N/N=C\c3ccc(Oc4ccccc4)cc3)sc2c1,16.5
14,O=[N+]([O-])c1ccc2nc(N/N=C\c3ccc(Oc4ccccc4Cl)cc3)sc2c1,29.5
15,Cc1cc(Oc2ccc(/C=N\Nc3nc4ccc([N+](=O)[O-])cc4s3)cc2)ccc1Cl,21.5
16,COc1ccc2nc(N/N=C\c3ccc(Oc4ccc(Cl)c(C)c4)cc3)sc2c1,27
